Runt-SMMHC FRET: inhibitors of RUNX1 Runt–CBFb-SMMHC binding, primary screen, biochemical, FRET, Cerulean-Runt, Venus-CBFb-SMMHC, uHTS | Cerulean-Runt/Venus-CBFb-SMMHC FRET ratio 530/480, 1 h | actives 0.74% (n = 220,000) | inhibition, % at 20 µM;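 active = mean inhibition across duplicate retests at 20 µM reaching about 50%, limit read from the data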;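 also: 0% = DMSO wells and 100% = wells with excess untagged CBFb-SMMHC; inhibitors lower the FRET ratio by blocking Runt binding to CBFb-SMMHC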
MEX-5 binding: MEX-5 zinc finger RNA-binding disruptors – biochemical, C. elegans, fluorescence polarization, MLPCN library, primary screen. MEX-5/FITC-TCR2 RNA binding; stronger effect = lower value. AID 1832, 2009. actives 0.38% (n = 300,000). Zinc finger protein mex-5 (Caenorhabditis elegans), Q9XUB2. activity score (negative = inhibition of binding), % at 10 µM;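 active = inhibition past about -25% in most replicates, and total fluorescence under double the plate's negative control median, limit read from the data; inconclusive = replicates evenly split on the limit, or fluorescence at least double controls; inactive = too little inhibition in most replicates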;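 also: 0% = DMSO and -100% = 5 µM competing unlabeled TCR2 RNA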
Target sequence (Q9XUB2 whole entry, looked up): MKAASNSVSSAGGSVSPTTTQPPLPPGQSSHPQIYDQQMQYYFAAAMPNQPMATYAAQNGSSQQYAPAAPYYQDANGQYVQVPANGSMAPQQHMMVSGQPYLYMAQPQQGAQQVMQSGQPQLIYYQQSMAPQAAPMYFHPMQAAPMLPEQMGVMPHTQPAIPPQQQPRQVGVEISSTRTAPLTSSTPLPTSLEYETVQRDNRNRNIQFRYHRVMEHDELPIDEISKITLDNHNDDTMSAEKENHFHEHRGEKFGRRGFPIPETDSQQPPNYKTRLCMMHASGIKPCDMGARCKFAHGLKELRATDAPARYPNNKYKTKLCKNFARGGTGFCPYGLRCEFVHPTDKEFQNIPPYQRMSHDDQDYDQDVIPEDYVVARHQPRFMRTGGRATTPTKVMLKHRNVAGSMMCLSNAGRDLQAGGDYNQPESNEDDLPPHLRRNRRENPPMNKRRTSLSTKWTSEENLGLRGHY
RanGTP-Impb inh: inhibitors of RanGTP-importin-beta interaction, primary screen, biochemical, FRET, CFP-Ran, YFP-importin-beta, homogeneous. Ran GTPase (GTP-bound) - importin-beta complex. cell-free CFP-Ran/YFP-importin-beta FRET ratio. inhibition, % (test concentration not listed). actives 1.1% (n = 300,000). AID 2216, 2009;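 active = more than half of the replicate wells show a fall in the fluorescence ratio signal beyond about 16%, limit read from the data, passing the limit was not always enough; inconclusive = exactly half of the replicate wells pass the set limit; inactive = fewer than half of replicates pass the limit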;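 also: 0% = DMSO wells and 100% = Ran loaded with GDP instead of GTP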
Runt-CBFb FRET: inhibitors of RUNX1 Runt–CBFb binding, primary screen, biochemical, FRET, Cerulean-Runt, Venus-CBFb, uHTS; Runt-related transcription factor 1 (Homo sapiens) + Core-binding factor subunit beta …; actives 0.46% (n = 220,000); inhibition, % at 20 µM; Cerulean-Runt/Venus-CBFb FRET ratio 530/480, 1 h;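 active = inhibition over about 50% at 20 µM in the single-dose screen, limit read from the data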;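 also: 0% = DMSO wells and 100% = excess unlabeled CBFb competitor control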
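Measured by: fluorescence energy transfer, 422 nm excitation, 530/480 nm emission; Assay system: Cerulean-Runt domain; Medium: Tris pH 7.5 buffer with BSA; Measure: loss of energy transfer signal; Controls: 5 µM unlabeled CBFb as full-inhibition high control; Incubation: protein complex preformed 1 h, compound exposure 1 h, room temperature, dark.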
proKLK7 act: proKLK7 zymogen activators, primary screen, biochemical, fluorescence intensity; purified proKLK7, EDANS-DABCYL substrate fluorescence; 100% is mature enzyme control, 0% vehicle; activation, % at 7 µM; actives 0.9% (n = 370,000); AID 652039, 2013;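 active = activation above the mean of all tested compounds plus 3 SD, computed per campaign excluding outliers beyond control limits, cut at about 13% in these data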
* marks the source's active call; other numbers are inactive results; ? = inconclusive; · = not tested or not shown. Hits are enriched below; roughly 2.1% of the tested compounds scored in any of these assays.

SMILES	Runt-SMMHC FRET	MEX-5 binding	RanGTP-Impb inh	Runt-CBFb FRET	proKLK7 act
COc1cc(-c2nc(-c3ccc4c(c3)-c3ccccc3S4(=O)=O)c(-c3ccccc3)[nH]2)cc(OC)c1OC	-108	2	-7	-53	-39
COC(=O)[C@]1(CNC(=O)Nc2ccc(C)c(Cl)c2)CC(=O)N(C)[C@@H]1c1ccccc1	·	·	·	·	0
O=C(Nc1cccc(S(=O)(=O)N2CCOCC2)c1)c1ccc(=O)[nH]c1	·	·	·	·	0
O=C1c2cccnc2C(=O)N1Cc1ccc(F)cc1S(=O)(=O)NCc1ccco1	·	0	1	·	0
CC1(C(=O)O)Sc2[nH]c(=O)sc2C2c3ccccc3OC(=O)C21 (configuration not stated)	2	-6	48*	13	-1
S=C(NCc1ccco1)N1CCN(Cc2ccco2)CC1	1	0	-2	·	0
Cc1ccc(N=Nc2[nH]c3ccccc3c2O)cc1	-41	-61*	-5	-29	2
O=C(O)CSc1c(O)c2ccccc2[nH]c1=O	23	-3	4	23	0
O=C(O)CCC1c2cc3c4cc2OC2Oc5cc6c(cc51)C(CCC(=O)O)c1cc5c7cc1OC(O6)c1cc6cc(c1)Oc1cc(cc(C(=O)O)c1)Oc1cc8cc(c1)C(Oc1cc(c(cc1C5CCC(=O)O)C3CCC(=O)O)OC(O4)c1cc(cc(c1)Oc1cc(cc(C(=O)O)c1)O8)Oc1cc(cc(C(=O)O)c1)Oc1cc(cc2c1)Oc1cc(cc(C(=O)O)c1)O6)O7 (configuration not stated)	·	-100*	?	·	·
CC(C)CN1CN2Cc3ccccc3C2CS1(=O)=O (configuration not stated)	·	·	·	·	-1
COc1c2ccoc2c(OC[C@@H](O)C(C)(C)O)c2oc(=O)ccc12	14	0	2	4	0
O=c1[nH]c2cc3c(cc2cc1CN(CCc1ccccc1)Cc1nnnn1CC1CCCO1)OCO3 (configuration not stated)	62*	-1	-75	-92	1
O=C(c1cccs1)c1ccc(-c2cccs2)s1	50	?	42*	19	-20
N#C/C(=C(/O)COC(=O)c1ccc(Cl)c(S(=O)(=O)N2CCOCC2)c1)c1nc2ccccc2[nH]1	6	1	3	3	0
N#Cc1c(NC(=O)c2ccccc2Cl)n(Cc2ccccc2)c2nc3ccccc3nc12	111*	·	·	49	-5
COc1ccc(C=Nn2c(-c3n[nH]c4c3CCC4)n[nH]c2=S)cc1OCc1ccccc1	·	·	·	·	-1
O=C(NCc1ccco1)c1cnn2c(C(F)(F)F)cc(-c3cccs3)nc12	52*	0	?	36	-6
COc1cccc2c(=O)c3cccc(N)c3[nH]c12	·	-4	127*	-59	-7
CC(=O)c1sc(Nc2nc3ccc(F)cc3s2)nc1C	79*	1	47*	59*	1
CC(C)OC(=O)CSc1nnc2n1C(C)(C)Cc1ccccc1-2	132*	0	-3	121*	0
CCN(CC(=O)Nc1ccc(NC(C)=O)cc1)C(=O)CN1C(=O)NC2(CCCC2)C1=O	·	-1	3	·	0
CC(=O)c1c(O)cc(O)cc1CC(=O)O	-18	-29*	-3	-4	0
CC(=O)Nc1sc(C)c(C)c1C(=O)OCC(=O)NCc1ccccc1	·	·	·	·	-1
CCCCC1OC23CCCCC2C(C#N)(C#N)C1(C#N)C(=N)O3 (configuration not stated)	81	-8	53*	24	10
COc1ccc(/C=N/Nc2nnc(-c3ncc[nH]3)c3ccccc23)cc1	-3	1	0	-1	·
SMILES	Runt-SMMHC FRET	MEX-5 binding	RanGTP-Impb inh	Runt-CBFb FRET	proKLK7 act
COc1ccc(OCC(=O)NCc2ccc(Cl)cc2)cc1	·	-1	1	·	1
Cc1cccn2c(=O)c(/C=C(\C#N)C(=O)NCc3ccco3)c(N3CCCCCC3)nc12	-8	-1	-5	97*	1
CCCNC(=O)C1(C)CCCN(C(=O)c2ccccc2OC(F)(F)F)C1 (configuration not stated)	·	·	·	·	0
O=C(O)CCCCCN1C(=O)C(O)=C(C(=O)/C=C/c2ccccc2)C1c1ccccc1[N+](=O)[O-] (configuration not stated)	-1	-40*	6	5	-1
COc1cccc(C(=O)NCC(=O)NNc2ncnc(N)c2[N+](=O)[O-])c1	12	-32*	2	1	0
COc1ccccc1C(=O)NNC(=S)NC(=O)c1sc2ccccc2c1Cl	-7	1	?	2	0
CCOCC(=O)Nc1cc(-c2cn3cccnc3n2)ccc1C	2	2	4	0	·
Clc1ccc(-c2cn3nc4c(nc3n2)CCCC4)cc1	57	1	70*	12	1
CCOC(=O)c1sc2ncc([N+](=O)[O-])cc2c1N	-1	-1	7	1	0
CCN(CC)c1ccc(NC(=O)CSc2nnc(-c3ccc(Cl)cc3)n2Cc2ccco2)cc1	·	·	·	·	1
Cc1ccc2sc3ccc(NC(=O)c4ccccc4Cl)cc3c(=O)c2c1	101*	2	114*	35	-4
CCOC(=O)C1=C(C)N=c2s/c(=C\c3cccn3C)c(=O)n2C1c1cccc(OC)c1OC (configuration not stated)	-111	-40*	-1	-44	0
COC(=O)[C@]12C[C@H](CC(=O)N3CCC(c4ccccc4)CC3)C(=O)N(CCC3=CCCCC3)C1=C[C@H](C(C)(C)C)O[C@@H]2C	·	·	·	·	0
COc1cc2c(cc1OC)C(c1ccc(-c3ccc(Cl)c(Cl)c3)o1)=NCC2	-19	-35*	-4	5	0
CCC(=O)c1cc2c(C)cc(=O)oc2c(C)c1O	65	-1	2	27	-1
CCN(CC)CCNc1c2c(c(C#N)c3nc4ccccc4n13)CCCC2	61*	0	?	30	11
C/C(=N\NC(=O)c1nnn(-c2nonc2N)c1C(C)C)c1cc(C)sc1C	·	0	97*	·	0
CN(Cc1ccc(Cl)cc1Cl)C(=O)C1CSC2(C)CCC(=O)N12 (configuration not stated)	·	·	·	·	0
Nc1ccn(Cc2ccc(F)cc2)n1	-3	-2	1	14	1

From PubChem
